The source made the active and inactive calls. The rule behind the calls is not given here.
Tested on: Enterococcus faecium
Assay: Inhibition of Enterococcus faecium C238 growth in presence of kanamycin A
Format: functional, organism-based
In short: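 Two-dimensional checkerboard MIC assay per NCCLS, in duplicate, in brain heart infusion medium. Test compound in 2-fold dilutions from 8 to 512 µg/mL against kanamycin A at 100-600 µg/mL. Grown at 37 °C for 16 h; growth read at OD625, averaged, normalized to sterility controls and expressed as percent of positive growth controls.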

Row | SMILES | Activity
1 | CC(C)(COC(=O)CC(=O)O)[C@@H](O)C(=O)NCCC(=O)NCCSCC(=O)NC[C@H]1O[C@H](O[C@H]2[C@H](O)[C@@H](O)[C@H](N)C[C@@H]2N)[C@H](N)[C@@H](O)[C@@H]1O | inactive
2 | CC(=O)CC(=O)OCC(C)(C)[C@@H](O)C(=O)NCCC(=O)NCCSCC(=O)NC[C@H]1O[C@H](O[C@H]2[C@H](O)[C@@H](O)[C@H](N)C[C@@H]2N)[C@H](N)[C@@H](O)[C@@H]1O | Active

Source: ChEMBL document CHEMBL1146024, “Synthesis and structure-activity relationships of truncated bisubstrate inhibitors of aminoglycoside 6'-N-acetyltransferases” (J Med Chem, 2006)
